Experimental data taken from BindingDB's records for doi:10.1021/jm701562x (Johannes Gutenberg University, 2008).
Structures can show the parent of a compound that is named as a salt.

What was measured:
[1] = molecular target: Gamma-aminobutyric acid receptor subunit alpha-1 (Rattus norvegicus, UniProt P62813); experiment: Agonist activity at rat recombinant GABAA alpha-1-beta-3-gamma-2 receptor expressed in HEK293 cells assessed as normalization of GABA-induced current by whole cell patch-clamp technique
How it was run: (§1)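 HEK293 cells transiently co-transfected (calcium phosphate) with rat αi, β3 and γ2S cDNAs plus EGFP marker; recorded 2 days later by whole-cell patch clamp in HEPES saline pH 7.35.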

[2] = molecular target: Gamma-aminobutyric acid receptor subunit alpha-2 (Rattus norvegicus, UniProt P23576); experiment: Agonist activity at rat recombinant GABAA alpha-2-beta-3-gamma-2 receptor expressed in HEK293 cells assessed as normalization of GABA-induced current by whole cell patch-clamp technique; how it was run: as §1
Sequence of Gamma-aminobutyric acid receptor subunit alpha-2 (P23576 whole entry): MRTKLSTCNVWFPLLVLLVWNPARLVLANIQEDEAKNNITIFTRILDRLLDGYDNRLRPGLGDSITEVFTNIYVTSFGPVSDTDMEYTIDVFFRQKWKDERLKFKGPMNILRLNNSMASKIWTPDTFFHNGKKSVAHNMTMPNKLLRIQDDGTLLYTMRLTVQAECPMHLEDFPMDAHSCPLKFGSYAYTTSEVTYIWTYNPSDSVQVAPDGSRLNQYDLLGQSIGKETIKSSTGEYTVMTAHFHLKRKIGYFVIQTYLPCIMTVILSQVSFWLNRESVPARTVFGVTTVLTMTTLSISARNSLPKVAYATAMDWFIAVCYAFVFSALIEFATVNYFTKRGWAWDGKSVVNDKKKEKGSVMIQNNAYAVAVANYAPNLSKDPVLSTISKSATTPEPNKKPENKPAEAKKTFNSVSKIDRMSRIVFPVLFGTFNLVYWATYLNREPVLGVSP

Sequence of Gamma-aminobutyric acid receptor subunit alpha-1 (P62813 whole entry): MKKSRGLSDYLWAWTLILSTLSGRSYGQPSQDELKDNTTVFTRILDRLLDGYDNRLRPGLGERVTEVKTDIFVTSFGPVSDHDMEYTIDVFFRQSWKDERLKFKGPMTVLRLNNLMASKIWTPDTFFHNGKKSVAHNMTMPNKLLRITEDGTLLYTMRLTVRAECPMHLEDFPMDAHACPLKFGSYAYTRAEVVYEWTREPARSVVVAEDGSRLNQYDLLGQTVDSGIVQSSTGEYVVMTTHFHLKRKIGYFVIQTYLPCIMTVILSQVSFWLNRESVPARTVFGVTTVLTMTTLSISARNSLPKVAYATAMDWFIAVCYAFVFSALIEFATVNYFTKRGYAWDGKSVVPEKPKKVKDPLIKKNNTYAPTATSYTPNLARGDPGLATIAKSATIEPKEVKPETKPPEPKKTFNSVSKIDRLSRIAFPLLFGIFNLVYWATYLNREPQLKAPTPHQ

- EC50 [1]: 280 µM
- EC50 [2]: 182 µM
Compound: NCc1n[nH]c(=O)o1 [5-Aminomethyl-3H-[1,3,4]oxadiazol-2-one Hydrochloride]
